The record followed here is ChEMBL document CHEMBL5136969, “A niclosamide-tobramycin hybrid adjuvant potentiates cefiderocol against P. aeruginosa” (2021).

Assay type in all cases: functional
For experiment [1], the system named is Staphylococcus epidermidis. Description: Antibacterial activity against methicillin-resistant Staphylococcus epidermidis 61589 assessed as reduction in bacterial growth after 18 hrs by microbroth dilution method. The gist of the method: (§1)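 Broth microdilution per CLSI in Mueller-Hinton broth (MHB). Overnight cultures were adjusted to 0.5 McFarland in saline, diluted 1:50 in MHB, and added at about 5 × 10^5 CFU/mL final to equal volumes of 2-fold serial dilutions of agent. Incubation was 18 h at 37 °C. MIC was the lowest concentration with no visible turbidity, confirmed by absorbance at 590 nm.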

In experiment [2] the test system is Enterococcus faecalis. Description: Antibacterial activity against Enterococcus faecalis ATCC 29212 assessed as reduction in bacterial growth after 18 hrs by microbroth dilution method. The gist of the method:
(§2)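 CLSI microbroth dilution in MHB. Overnight cultures were adjusted to 0.5 McFarland in saline, diluted 1:50, and inoculated at about 5 × 10^5 CFU/mL. Agents were 2-fold serially diluted and incubated 18 h at 37 °C. MIC is the lowest concentration without visible turbidity, confirmed by absorbance at 590 nm. Medium with and without cells served as controls.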
In general terms: Dilution methods test growth across graded concentrations, often in twofold steps.

Experiment [3] has as its system Pseudomonas aeruginosa. Description: Antibacterial activity against Pseudomonas aeruginosa PAO1 assessed as reduction in bacterial growth after 18 hrs by microbroth dilution method. The gist of the method:
(§3)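 CLSI broth microdilution. Overnight cultures were adjusted in saline to 0.5 McFarland, diluted 1:50 in Mueller-Hinton broth (MHB), and inoculated at about 5 × 10^5 CFU/mL. Agents were 2-fold serially diluted in MHB, mixed 1:1 with inoculum, and held at 37 °C for 18 h. MIC was the lowest concentration with no visible turbidity, confirmed at 590 nm.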

Experiment [4] deals with Staphylococcus aureus. Description: Antibacterial activity against Staphylococcus aureus ATCC 29213 assessed as reduction in bacterial growth after 18 hrs by microbroth dilution method. The procedure, abridged: as §3
Experiment [5] concerns Staphylococcus aureus. Description: Antibacterial activity against methicillin-resistant Staphylococcus aureus ATCC 33592 assessed as reduction in bacterial growth after 18 hrs by microbroth dilution method. The gist of the method: as §1
Experiment [6] concerns Acinetobacter baumannii. Description: Antibacterial activity against Acinetobacter baumannii ATCC 17978 assessed as reduction in bacterial growth after 18 hrs by microbroth dilution method. The gist of the method:
as §2

Experiment [7] concerns Escherichia coli. Description: Antibacterial activity against Escherichia coli ATCC 25922 assessed as reduction in bacterial growth after 18 hrs by microbroth dilution method. The procedure, abridged: as §2
Experiment [8] concerns Enterococcus faecium. Description: Antibacterial activity against Enterococcus faecium ATCC 27270 assessed as reduction in bacterial growth after 18 hrs by microbroth dilution method. The procedure, abridged:
as §2

≈ marks a conversion by molar mass, not a printed value. Some results are limits rather than exact numbers.

Usually MIC stands for the lowest concentration that inhibits growth of the organism. As to `O=C(Nc1ccc([N+](=O)[O-])cc1Cl)c1cc(Cl)ccc1O` [NICLOSAMIDE], the minimal inhibitory concentration (MIC) in experiment [1] was 1 µg/mL (≈ 3.06 µM); in experiment [2], 2 µg/mL (≈ 6.11 µM); in experiment [3] it was above 128 µg/mL; in experiment [4], 1 µg/mL (≈ 3.06 µM); in experiment [5], 0.25 µg/mL (≈ 0.764 µM); in experiment [6], above 128 µg/mL. Also, the MIC in experiment [7] was above 128 µg/mL; in experiment [8], 2 µg/mL (≈ 6.11 µM).

On to `NC[C@H]1O[C@H](O[C@H]2[C@H](O)[C@@H](O[C@H]3O[C@H](CO)[C@@H](O)[C@H](N)[C@H]3O)[C@H](N)C[C@@H]2N)[C@H](N)C[C@@H]1O` [TOBRAMYCIN], for which the minimum inhibitory concentration (MIC) in experiment [1] was found to be 8 µg/mL (≈ 17.1 µM); in experiment [2], 8 µg/mL (≈ 17.1 µM); in experiment [3] it was 0.5 µg/mL (≈ 1.07 µM); in experiment [4], 0.5 µg/mL (≈ 1.07 µM); in experiment [5] it was 2 µg/mL (≈ 4.28 µM); in experiment [6], 0.5 µg/mL (≈ 1.07 µM). The MIC in experiment [7] came out at 2 µg/mL (≈ 4.28 µM); in experiment [8], 16 µg/mL (≈ 34.2 µM).
